Experimental data from ChEMBL document CHEMBL2176962, “Repositioning HIV-1 integrase inhibitors for cancer therapeutics: 1,6-naphthyridine-7-carboxamide as a promising scaffold with drug-like properties” (J Med Chem, 2012).
Activity calls are given as the source filed them. No cut-off for these calls is given here.

Key:
[1] = target: Proto-oncogene tyrosine-protein kinase Src (Homo sapiens) (UniProt P12931); experiment: Inhibition of SRC at 10 uM incubated for 60 mins using poly(Glu,Tyr)4:1 substrate and 10 uM ATP by ELISA
Outline: (§1)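 ELISA with Poly(Glu,Tyr)4:1 (20 μg/mL) precoated as substrate and 10 μM ATP, in 50 mM HEPES pH 7.4, 20 mM MgCl2, 0.1 mM MnCl2, 0.2 mM Na3VO4, 1 mM DTT. Compound was tested at 10 μM, in duplicate. Kinase reaction ran 60 min at 37 °C. Phosphotyrosine was detected with PY99 and HRP anti-mouse IgG, developed with o-phenylenediamine/H2O2, stopped with H2SO4 and read at 492 nm. Inhibition = [1 − A492 treated/A492 control] × 100%. References: lapatinib (ErbB2) and PP2 (Src), each at 10 μM.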

LNCaP = experiment: Cytotoxicity against human LNCAP cells incubated for 72 hrs by MTT assay; assay type: functional, cell-based
Outline: (§2)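 Cells were kept in DMEM (MDA-MB-435, MCF7, LNCaP) or RPMI (HT29, HCT116) with 10% heat-inactivated FBS and 2 mM L-glutamine, subconfluent and in exponential growth. They were seeded, allowed to adhere overnight, then exposed continuously to compound (10 mM DMSO stock) for 72 h. MTT was added to 0.3 mg/mL final for 3–4 h at 37 °C, formazan was dissolved in DMSO, and absorbance was read at 570 nm. Runs were in triplicate; IC50 came from log concentration versus percent cell kill.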

HT-29 = experiment: Cytotoxicity against human HT-29 cells incubated for 72 hrs by MTT assay; assay type: functional, cell-based; details: HT-29, 72 h; outline: as §2
MCF7 = experiment: Cytotoxicity against human MCF7 cells incubated for 72 hrs by MTT assay; assay type: functional, cell-based; details: MCF7, 72 h; outline: as §2
SK-BR-3 = experiment: Cytotoxicity against human SKBR3 cells incubated for 72 hrs by MTT assay; assay type: functional, cell-based; details: SK-BR-3, 72 h
HCT-116 [2] = experiment: Cytotoxicity against p53 expressing human HCT116 cells incubated for 72 hrs by MTT assay; assay type: functional, cell-based; details: HCT-116, 72 h; outline: as §2
HCT-116 [3] = experiment: Cytotoxicity against p53 deficient human HCT116 cells incubated for 72 hrs by MTT assay; assay type: functional, cell-based; details: HCT-116, 72 h; outline: as §2
MDA-MB-435 [4] = experiment: Cytotoxicity against human MDA-MB-435 cells incubated for 72 hrs by MTT assay; assay type: functional, cell-based; details: MDA-MB-435, 72 h; outline: as §2
[5] = target: Vascular endothelial growth factor receptor 2 (Homo sapiens) (UniProt P35968); details: at 10 µM
[6] = target: Receptor tyrosine-protein kinase erbB-2 (Homo sapiens) (UniProt P04626); experiment: Inhibition of ErbB2 at 10 uM incubated for 60 mins using poly(Glu,Tyr)4:1 substrate and 10 uM ATP by ELISA; outline: as §1
MDA-MB-435 [7] = experiment: Inhibition of colony formation in human MDA-MB-435 cells at 10 uM treated continuously for 7 days by crystal violet staining based colony formation assay; assay type: functional, cell-based
Outline: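 MDA-MB-435 cells (500 per well) were adhered overnight and treated with compound at 10 μM, or across a dose range. The methods describe a 24 h treatment, then PBS washing and 7–10 days regrowth; the figure legend describes continuous 7-day treatment. Colonies were fixed and stained with 2% crystal violet containing 1% glutaraldehyde, then imaged.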

[8] = Therapeutic index, ratio of CC50 for human C8166 cells to EC50 for HIV1 3B; assay type: cell-based; details: read-out: Ratio CC50/EC50
Outline: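 Therapeutic index was calculated as the C8166 MTT CC50 divided by the HIV-1 IIIB syncytium-reduction EC50.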

[9] = Toxicity against human C8166 cells incubated for 72 hrs by MTT assay; assay type: cell-based
Outline: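 C8166 cells were seeded with serial compound dilutions in triplicate and incubated at 37 °C, 5% CO2 for 72 h. MTT (5 mg/mL in PBS) was added for 4 h, and formazan was dissolved in 50% DMF-20% SDS. Absorbance was read at 595/630 nm. CC50 was taken from the dose-response curve.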

[10] = test system: Human immunodeficiency virus 1; experiment: Antiviral activity against HIV1 3B infected in human C8166 cells assessed as reduction in virus-induced cytopathogenicity measured after 3 days by syncytium reduction assay; assay type: functional, organism-based; details: Human immunodeficiency virus 1, 3B, C8166, 72 h
Outline: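 C8166 cells (4 × 10⁵ mL⁻¹), grown in RPMI-1640 with 10% heat-inactivated FCS and kept in log phase, infected with HIV-1 IIIB at MOI 0.06 in the presence of serial compound dilutions. AZT served as positive control. After 3 days, syncytia were counted by inverted microscope. EC50 was derived from percent inhibition of syncytium number relative to infected control.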

[11] = target: T1, Human immunodeficiency virus type 1 integrase (Human immunodeficiency virus 1, UniProt Q7ZJM1); experiment: Inhibition of HIV1 integrase strand transfer activity using [32P]-labeled linear oligonucleotide substrate
[12] = target: T1, Human immunodeficiency virus type 1 integrase; experiment: Inhibition of HIV1 integrase 3'-processing activity using [32P]-labeled linear oligonucleotide substrate
[13] = target: Angiopoietin-1 receptor (Homo sapiens) (UniProt Q02763); experiment: Inhibition of TIE2 at 10 uM in presence of ATP at Km level by kinase profiler method
[14] = target: Hepatocyte growth factor receptor (Homo sapiens) (UniProt P08581); experiment: Inhibition of MET at 10 uM in presence of ATP at Km level by kinase profiler method
[15] = target: Vascular endothelial growth factor receptor 2 (Homo sapiens) (UniProt P35968); experiment: Inhibition of KDR at 10 uM in presence of ATP at Km level by kinase profiler method
[16] = target: Fibroblast growth factor receptor 1 (Homo sapiens) (UniProt P11362); experiment: Inhibition of FGFR1 at 10 uM in presence of ATP at Km level by kinase profiler method
[17] = target: Insulin-like growth factor 1 receptor (Homo sapiens) (UniProt P08069); experiment: Inhibition of IGF1R at 10 uM in presence of ATP at Km level by kinase profiler method
HEY = experiment: Cytotoxicity against human HEY cells incubated for 72 hrs by MTT assay; assay type: functional, cell-based
[18] = test system: Tyrosine-protein kinase ABL1 (Homo sapiens), P00519 [T315I]; experiment: Inhibition of Abl T315I mutant at 10 uM in presence of ATP at Km level by kinase profiler method
[19] = target: T2, Aurora kinase A (Homo sapiens) (UniProt O14965); experiment: Inhibition of Aurora A kinase at 10 uM in presence of ATP at Km level by kinase profiler method
T2 sequence (whole entry): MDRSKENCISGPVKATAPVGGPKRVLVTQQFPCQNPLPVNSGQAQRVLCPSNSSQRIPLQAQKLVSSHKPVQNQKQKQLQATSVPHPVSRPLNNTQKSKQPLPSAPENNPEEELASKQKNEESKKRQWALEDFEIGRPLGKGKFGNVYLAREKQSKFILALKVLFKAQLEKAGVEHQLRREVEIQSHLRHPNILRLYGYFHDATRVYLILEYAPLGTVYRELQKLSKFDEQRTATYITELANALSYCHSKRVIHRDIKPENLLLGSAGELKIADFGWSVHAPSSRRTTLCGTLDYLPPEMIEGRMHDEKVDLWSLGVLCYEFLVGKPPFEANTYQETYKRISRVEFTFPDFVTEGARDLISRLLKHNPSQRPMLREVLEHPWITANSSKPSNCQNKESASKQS

[20] = target: Tyrosine-protein kinase Lck (Homo sapiens) (UniProt P06239); experiment: Inhibition of LCK at 10 uM in presence of ATP at Km level by kinase profiler method
Tyrosine-protein kinase Lck (Homo sapiens), sequence (P06239 2-509 limits assumed): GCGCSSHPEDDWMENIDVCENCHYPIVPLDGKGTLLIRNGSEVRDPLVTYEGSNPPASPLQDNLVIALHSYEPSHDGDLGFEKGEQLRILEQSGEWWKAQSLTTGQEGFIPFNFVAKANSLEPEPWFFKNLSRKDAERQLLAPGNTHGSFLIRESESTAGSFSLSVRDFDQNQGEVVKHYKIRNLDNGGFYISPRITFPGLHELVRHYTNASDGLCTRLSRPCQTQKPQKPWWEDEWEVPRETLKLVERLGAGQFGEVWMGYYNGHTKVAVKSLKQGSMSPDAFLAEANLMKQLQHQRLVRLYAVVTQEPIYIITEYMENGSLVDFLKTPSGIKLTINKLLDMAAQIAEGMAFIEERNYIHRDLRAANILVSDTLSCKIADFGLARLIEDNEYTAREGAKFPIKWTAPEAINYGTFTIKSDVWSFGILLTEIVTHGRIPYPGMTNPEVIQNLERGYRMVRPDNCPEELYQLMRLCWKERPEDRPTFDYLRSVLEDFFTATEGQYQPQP

Proto-oncogene tyrosine-protein kinase Src (Homo sapiens), sequence (P12931 2-536 limits assumed): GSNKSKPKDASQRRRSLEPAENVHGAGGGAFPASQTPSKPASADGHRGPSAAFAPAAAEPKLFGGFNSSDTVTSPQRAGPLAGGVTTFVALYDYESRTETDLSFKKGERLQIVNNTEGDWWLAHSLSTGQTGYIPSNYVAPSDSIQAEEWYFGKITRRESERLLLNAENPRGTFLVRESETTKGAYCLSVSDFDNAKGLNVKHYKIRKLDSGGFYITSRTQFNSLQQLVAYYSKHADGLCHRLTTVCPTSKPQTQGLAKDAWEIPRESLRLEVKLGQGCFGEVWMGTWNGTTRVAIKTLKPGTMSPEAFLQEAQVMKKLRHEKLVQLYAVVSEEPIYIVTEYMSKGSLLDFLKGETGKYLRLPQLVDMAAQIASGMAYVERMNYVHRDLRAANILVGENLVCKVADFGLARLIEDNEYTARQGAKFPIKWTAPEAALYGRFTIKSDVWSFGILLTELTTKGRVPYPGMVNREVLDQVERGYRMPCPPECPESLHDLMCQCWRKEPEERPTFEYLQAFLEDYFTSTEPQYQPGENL
Vascular endothelial growth factor receptor 2 (Homo sapiens), sequence (P35968 whole entry): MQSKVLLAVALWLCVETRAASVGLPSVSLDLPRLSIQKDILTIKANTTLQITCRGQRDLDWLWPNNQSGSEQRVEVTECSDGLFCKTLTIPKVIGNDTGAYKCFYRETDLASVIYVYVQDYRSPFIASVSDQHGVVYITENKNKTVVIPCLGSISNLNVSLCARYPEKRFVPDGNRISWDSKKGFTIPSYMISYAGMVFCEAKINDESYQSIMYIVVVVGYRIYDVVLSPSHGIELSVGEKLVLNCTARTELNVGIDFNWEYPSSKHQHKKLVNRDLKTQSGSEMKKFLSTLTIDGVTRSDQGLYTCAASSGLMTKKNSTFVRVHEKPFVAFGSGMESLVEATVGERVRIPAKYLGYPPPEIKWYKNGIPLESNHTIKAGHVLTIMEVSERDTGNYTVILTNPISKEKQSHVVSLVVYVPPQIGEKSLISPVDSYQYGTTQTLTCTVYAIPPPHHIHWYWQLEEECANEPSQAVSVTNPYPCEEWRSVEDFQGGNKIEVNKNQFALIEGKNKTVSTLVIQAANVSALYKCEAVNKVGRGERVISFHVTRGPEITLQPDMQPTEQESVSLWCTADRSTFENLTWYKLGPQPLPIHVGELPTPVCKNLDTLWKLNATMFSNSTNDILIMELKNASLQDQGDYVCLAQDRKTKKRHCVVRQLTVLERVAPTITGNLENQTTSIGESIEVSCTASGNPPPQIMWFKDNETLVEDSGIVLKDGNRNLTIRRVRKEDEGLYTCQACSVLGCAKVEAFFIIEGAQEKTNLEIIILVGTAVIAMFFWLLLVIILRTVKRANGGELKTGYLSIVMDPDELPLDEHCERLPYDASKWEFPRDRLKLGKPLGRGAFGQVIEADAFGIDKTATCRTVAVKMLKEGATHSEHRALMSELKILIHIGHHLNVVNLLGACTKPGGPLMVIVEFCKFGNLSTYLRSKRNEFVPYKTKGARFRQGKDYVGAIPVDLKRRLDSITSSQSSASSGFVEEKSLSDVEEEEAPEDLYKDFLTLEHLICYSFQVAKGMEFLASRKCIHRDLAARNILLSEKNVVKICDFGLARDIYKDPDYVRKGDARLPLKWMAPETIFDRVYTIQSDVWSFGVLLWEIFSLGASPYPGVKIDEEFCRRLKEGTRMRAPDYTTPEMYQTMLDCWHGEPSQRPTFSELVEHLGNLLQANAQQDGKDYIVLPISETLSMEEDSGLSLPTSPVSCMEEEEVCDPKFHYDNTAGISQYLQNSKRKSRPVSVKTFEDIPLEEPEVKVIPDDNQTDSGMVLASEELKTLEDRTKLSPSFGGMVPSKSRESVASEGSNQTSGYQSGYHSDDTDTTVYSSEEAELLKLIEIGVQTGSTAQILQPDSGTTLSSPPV
T1 sequence (Q7ZJM1 whole entry): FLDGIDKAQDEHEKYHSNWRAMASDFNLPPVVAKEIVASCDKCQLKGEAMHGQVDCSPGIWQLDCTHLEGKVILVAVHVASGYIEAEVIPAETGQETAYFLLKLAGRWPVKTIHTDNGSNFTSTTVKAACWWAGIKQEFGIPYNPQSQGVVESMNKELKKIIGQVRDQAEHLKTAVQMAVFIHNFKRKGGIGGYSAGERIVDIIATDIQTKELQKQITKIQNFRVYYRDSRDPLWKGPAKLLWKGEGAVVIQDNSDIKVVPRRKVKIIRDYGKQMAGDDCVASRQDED
Fibroblast growth factor receptor 1 (Homo sapiens), sequence (P11362 22-822 limits assumed): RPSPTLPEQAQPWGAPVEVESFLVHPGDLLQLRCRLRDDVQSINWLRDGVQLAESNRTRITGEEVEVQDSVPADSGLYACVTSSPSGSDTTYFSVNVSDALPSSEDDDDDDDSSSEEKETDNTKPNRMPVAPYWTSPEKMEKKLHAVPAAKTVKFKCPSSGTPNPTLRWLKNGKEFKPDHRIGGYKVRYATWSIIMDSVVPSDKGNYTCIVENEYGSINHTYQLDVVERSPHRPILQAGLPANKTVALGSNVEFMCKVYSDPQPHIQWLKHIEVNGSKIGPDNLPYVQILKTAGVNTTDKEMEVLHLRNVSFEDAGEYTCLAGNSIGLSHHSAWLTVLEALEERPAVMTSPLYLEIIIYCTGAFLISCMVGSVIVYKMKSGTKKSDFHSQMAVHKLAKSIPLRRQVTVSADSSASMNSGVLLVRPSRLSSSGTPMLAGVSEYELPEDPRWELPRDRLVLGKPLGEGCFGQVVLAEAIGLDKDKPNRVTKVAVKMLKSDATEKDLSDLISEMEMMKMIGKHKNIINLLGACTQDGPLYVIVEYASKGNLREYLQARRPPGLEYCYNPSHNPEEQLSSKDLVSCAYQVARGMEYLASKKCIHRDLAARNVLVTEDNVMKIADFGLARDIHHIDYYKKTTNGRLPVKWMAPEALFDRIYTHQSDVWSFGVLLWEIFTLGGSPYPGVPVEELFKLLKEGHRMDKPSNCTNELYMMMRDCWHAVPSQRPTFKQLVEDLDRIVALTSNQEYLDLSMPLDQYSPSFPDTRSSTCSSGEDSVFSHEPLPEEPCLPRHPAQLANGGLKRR
Insulin-like growth factor 1 receptor (Homo sapiens), sequence (P08069 31-736 limits assumed): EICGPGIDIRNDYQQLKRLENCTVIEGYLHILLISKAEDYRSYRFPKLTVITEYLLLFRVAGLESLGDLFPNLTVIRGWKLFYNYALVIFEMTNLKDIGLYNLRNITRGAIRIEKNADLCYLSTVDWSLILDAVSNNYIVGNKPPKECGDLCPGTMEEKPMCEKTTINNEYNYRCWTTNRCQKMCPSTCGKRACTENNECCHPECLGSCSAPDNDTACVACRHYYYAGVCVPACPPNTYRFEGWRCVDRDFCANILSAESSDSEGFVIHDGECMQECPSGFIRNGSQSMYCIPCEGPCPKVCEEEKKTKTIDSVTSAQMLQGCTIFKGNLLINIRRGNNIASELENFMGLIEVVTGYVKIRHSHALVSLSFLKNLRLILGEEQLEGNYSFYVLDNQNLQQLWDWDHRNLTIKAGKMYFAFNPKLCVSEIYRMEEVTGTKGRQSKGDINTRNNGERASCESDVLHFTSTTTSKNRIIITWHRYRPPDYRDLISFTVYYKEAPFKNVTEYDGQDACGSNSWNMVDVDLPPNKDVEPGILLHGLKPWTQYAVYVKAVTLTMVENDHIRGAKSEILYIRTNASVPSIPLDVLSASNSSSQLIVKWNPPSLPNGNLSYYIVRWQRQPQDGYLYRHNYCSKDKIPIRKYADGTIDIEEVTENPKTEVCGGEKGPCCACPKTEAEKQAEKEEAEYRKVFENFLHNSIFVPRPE
Insulin-like growth factor 1 receptor (Homo sapiens), sequence (P08069 741-1367 limits assumed): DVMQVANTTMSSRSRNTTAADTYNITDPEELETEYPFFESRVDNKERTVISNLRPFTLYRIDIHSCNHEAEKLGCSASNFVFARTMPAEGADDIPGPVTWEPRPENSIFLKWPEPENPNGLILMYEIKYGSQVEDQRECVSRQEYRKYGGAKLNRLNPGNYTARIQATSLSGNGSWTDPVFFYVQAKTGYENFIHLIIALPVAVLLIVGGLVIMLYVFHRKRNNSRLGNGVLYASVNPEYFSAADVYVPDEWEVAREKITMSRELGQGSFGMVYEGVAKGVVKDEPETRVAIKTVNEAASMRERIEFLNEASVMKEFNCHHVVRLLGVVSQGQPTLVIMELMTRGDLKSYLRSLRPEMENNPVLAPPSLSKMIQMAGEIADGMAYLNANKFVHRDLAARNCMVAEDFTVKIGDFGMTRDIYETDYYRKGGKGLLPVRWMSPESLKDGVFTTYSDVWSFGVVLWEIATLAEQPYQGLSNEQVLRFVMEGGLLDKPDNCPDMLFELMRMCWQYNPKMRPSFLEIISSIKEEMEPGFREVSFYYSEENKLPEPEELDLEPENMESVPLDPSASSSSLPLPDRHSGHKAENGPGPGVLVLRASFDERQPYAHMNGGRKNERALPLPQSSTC

| inhibition [1] [%] | inhibition [5] [%] | inhibition [6] [%] | EC50 [10] [µM] | IC50 [11] [µM] | IC50 [12] [µM] | Structure (SMILES) | IC50 (LNCaP) [µM] | IC50 (HT-29) [µM] | IC50 (MCF7) [µM] | IC50 (SK-BR-3) [µM] | IC50 (HCT-116 [2]) [µM] | IC50 (HCT-116 [3]) [µM] | IC50 (MDA-MB-435 [4]) [µM] | selectivity ratio [8] | CC50 at 72 h [9] [µM] | further results |
| --- | --- | --- | --- | --- | --- | --- | --- | --- | --- | --- | --- | --- | --- | --- | --- | --- |
| – | – | – | 0.368 | 1 | 14 | O=C(NCc1ccc(F)cc1)c1nc(NCCc2c[nH]c3ccccc23)c2cccnc2c1O | – | – | 12 | – | – | – | 13 | 114 | 42 | – |
| 23 | – | 11 | 0.027 | 0.2 | 6 | O=CNCCCCCCNc1nc(C(=O)NCc2ccc(F)cc2)c(O)c2ncccc12 | – | – | 19 | – | 4 | 6 | 16 | 7370 | 199 | – |
| – | – | – | 48.9 | 69 | > 100 | O=C(NCc1ccc(F)cc1)c1nc(Br)c2cccnc2c1NCCO | – | – | – | – | > 20 | > 20 | > 20 | 4.8 | 232 | – |
| – | – | – | 0.002 | 0.7 | 11 | CS(=O)(=O)NCCCCCCN(c1nc(C(=O)NCc2ccc(F)cc2)c(O)c2ncccc12)S(C)(=O)=O | – | – | 7 | – | 3 | 4 | 20 | 18500 | 37 | – |
| 18 | 0 | – | – | – | – | NCCCCCCNc1c(C(=O)NCc2ccc(F)cc2)nc(Br)c2cccnc12 | 8 | 5 | 2 | 3 | 7 | > 10 | 6 | – | – | inhibition (MDA-MB-435 [7]): Active |
| – | – | – | 5.01 | 31 | > 111 | Cc1ccc(S(=O)(=O)Oc2c(C(=O)NCc3ccc(F)cc3)nc(Br)c3cccnc23)cc1 | – | – | – | – | > 20 | > 20 | > 20 | 6.2 | 31 | – |

The remaining lines, values behind:

| Structure (SMILES) | inhibition [1] [%] | inhibition [5] [%] | inhibition [6] [%] | EC50 [10] [µM] | IC50 [11] [µM] | IC50 [12] [µM] | IC50 (LNCaP) [µM] | IC50 (HT-29) [µM] | IC50 (MCF7) [µM] | IC50 (SK-BR-3) [µM] | IC50 (HCT-116 [2]) [µM] | IC50 (HCT-116 [3]) [µM] | IC50 (MDA-MB-435 [4]) [µM] | selectivity ratio [8] | CC50 at 72 h [9] [µM] | further results |
| --- | --- | --- | --- | --- | --- | --- | --- | --- | --- | --- | --- | --- | --- | --- | --- | --- |
| O=C(NCc1ccc(F)cc1)c1nc(Br)c2cccnc2c1N1CCNCC1 | 29 | 4 | – | – | – | – | 4.5 | 10 | 7 | 6 | > 10 | > 10 | 8 | – | – | – |
| O=C(NCc1ccc(F)cc1)c1nc(Br)c2cccnc2c1NC1CCNCC1 | 9 | 0 | 1 | – | – | – | 6 | 4 | 3 | 1 | 9.2 | 6 | 7 | – | – | inhibition (MDA-MB-435 [7]): Active |
| CS(=O)(=O)NCCCN(c1nc(C(=O)NCc2ccc(F)cc2)c(O)c2ncccc12)S(C)(=O)=O | – | – | – | 0.003 | 0.7 | 34 | – | – | > 20 | – | 15 | 7 | > 20 | 21300 | 64 | – |
| O=C(NCc1ccc(F)cc1)c1nc(Br)c2cccnc2c1O | – | – | – | 11.1 | 0.5 | 14 | – | – | – | – | > 20 | > 20 | 15 | 7.2 | 80 | – |
| COc1ccc(CNC(=O)c2nc(Br)c3cccnc3c2N[C@H]2CC[C@H](N)CC2)cc1 | 76 | 2 | 0 | – | – | – | – | – | – | 5 | 3 | – | 5 | – | – | inhibition [13]: Active; inhibition [14]: Active; inhibition [15]: Active; inhibition [16]: Active; inhibition [17]: Active; IC50 (HEY): 4 µM |
| O=C(NCc1ccc(F)cc1)c1nc(N2CCCCS2(=O)=O)c2cccnc2c1O | 13 | – | 8 | 0.005 | 0.3 | 11 | – | – | 2 | – | 2 | 2 | 6 | 26400 | 132 | – |
| Nc1ccc(Nc2c(C(=O)NCc3ccc(F)cc3)nc(Br)c3cccnc23)cc1 | 7 | 8 | 1 | – | – | – | 7 | > 10 | 4 | 4 | 10 | 7 | 7 | – | – | – |
| NCCCNc1c(C(=O)NCc2ccc(F)cc2)ncc2cccnc12 | 15 | 10 | – | – | – | – | > 10 | > 10 | > 10 | > 10 | > 10 | > 10 | 16 | – | – | – |
| CN(C)CCCNc1c(C(=O)NCc2ccc(F)cc2)nc(Br)c2cccnc12 | 17 | 0 | – | – | – | – | 8 | 6 | 7 | 1 | > 10 | > 10 | 7 | – | – | – |
| N[C@H]1CC[C@H](Nc2c(C(=O)NCc3ccc(Cl)cc3Cl)nc(Br)c3cccnc23)CC1 | 90 | 41 | 13 | – | – | – | – | – | – | 6 | 6 | – | 5.8 | – | – | inhibition [18]: Active; inhibition [19]: Active; inhibition [20]: Active; inhibition [16]: Active; inhibition [17]: Active; IC50 (HEY): 5 µM |
| N[C@H]1CC[C@H](Nc2c(C(=O)NCc3ccc(Cl)cc3)nc(Br)c3cccnc23)CC1 | 70 | 34 | 0 | – | – | – | – | – | – | 2 | 4 | – | 1 | – | – | inhibition [18]: Active; inhibition [19]: Active; inhibition [20]: Active; inhibition [16]: Active; inhibition [17]: Active; IC50 (HEY): 1 µM |
